# Source: PubChem
# A selection: hits, their analogues and other compounds. The true share with any hit is near 3.8%.
# hERG protect = hERG rescue from dofetilide block, primary screen, cell-based, CHO-hERG, FluxOR thallium flux, dofetilide IC70; Voltage-gated inwardly rectifying potassium channel KCNH2 (Homo sapiens), Q12809; dofetilide IC70 present; activation (rescue from dofetilide block), less the hit threshold, % at 10 µM; actives 0.51% (n = 310,000); AID 1511, 2009;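 active means activation above the mean of controls blocked by dofetilide plus 5 SD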;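 further: thallium influx through hERG after potassium depolarization seen as dye fluorescence rise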
# KCNQ1 pot = potentiators or activators of KCNQ1 channel, primary screen, cell-based, thallium flux, high-throughput; Potassium voltage-gated channel subfamily KQT member 1 (Homo sapiens), P51787; CHO-K1 KCNQ1, thallium flux FluxOR fluorescence; stronger effect = higher value; B-score at 10 µM; actives 0.35% (n = 310,000);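 active means fluorescence ratio B-score, a plate-corrected score, at least three library SD, with initial intensity B-score within 5 SD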
#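 Schedule – 37 °C overnight plating, 90-min dark dye load, 20-min compound pretreatment · System – stable KCNQ1 CHO-K1 line · Probe or stimulus – thallium- and potassium-containing depolarizing buffer · Measured by – kinetic FluxOR fluorescence, 10 s baseline plus 110 s post-stimulus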
# KCNK3 block = human KCNK3 channel inhibitors, primary screen, CHO cells, FluxOR thallium flux, B-score. AID 602410, 2012. B-score at 10 µM. Potassium channel subfamily K member 3 (Homo sapiens), O14649. FluxOR fluorescence; stronger effect = lower value. actives 0.84% (n = 340,000);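 active means B-score under library mean minus 4 SD, starting fluorescence ratio at most library mean plus 5 SD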;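 further: more negative B-score means stronger inhibition of thallium flux through KCNK3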
# KCNQ1 block = inhibitors of human KCNQ1 channel, primary screen, cell-based, thallium flux, high-throughput; Potassium voltage-gated channel subfamily KQT member 1 (Homo sapiens), P51787; CHO-K1 KCNQ1, FluxOR thallium flux fluorescence; stronger effect = higher value; B-score at 10 µM; actives 1.3% (n = 310,000); AID 2642, 2010;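 active means compounds whose thallium flux B-score, printed positive for inhibition, exceeds three library SD while starting fluorescence stays within three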;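 further: channel opened by potassium depolarization with thallium stimulus after 20 min compound exposure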
# KCNK9 inh = KCNK9 potassium channel inhibitors, primary screen, HEK293 cells, thallium flux | actives 1.2% (n = 310,000) | AID 488922, 2010 | B-score at 10 µM | Potassium channel subfamily K member 9 (Homo sapiens), Q9NPC2 | FluxOR thallium flux fluorescence; stronger effect = lower value;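 active means ratio B-score over 3 SD below the library mean, with starting fluorescence within 5 SD of its mean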;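 further: negative B-score means less thallium flux so channel inhibition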
# Target sequence (Q9NPC2 whole entry, looked up): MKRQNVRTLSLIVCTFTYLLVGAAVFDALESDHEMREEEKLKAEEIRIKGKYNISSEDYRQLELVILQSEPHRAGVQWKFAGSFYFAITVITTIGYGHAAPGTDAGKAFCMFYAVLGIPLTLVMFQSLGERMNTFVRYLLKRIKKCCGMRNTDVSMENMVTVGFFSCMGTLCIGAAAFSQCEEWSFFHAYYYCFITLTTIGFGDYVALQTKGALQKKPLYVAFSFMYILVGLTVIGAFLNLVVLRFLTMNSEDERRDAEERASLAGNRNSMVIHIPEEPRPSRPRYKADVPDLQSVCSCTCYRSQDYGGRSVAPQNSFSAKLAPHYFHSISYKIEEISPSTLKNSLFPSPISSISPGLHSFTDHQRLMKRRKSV
# Kir21 inh = inhibitors of mouse Kir2.1 inward-rectifier potassium channel. Inward rectifier potassium channel 2 (Mus musculus), P35561. HEK293-Kir2.1, FluxOR thallium flux fluorescence; stronger effect = lower value. B-score at 10 µM. actives 0.85% (n = 310,000). AID 1672, 2009;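 active means fluorescence ratio B-score at or below minus 3 SD of library scores, with starting-brightness B-score within 2 SD, cut at about -4.2 in these data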;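 further: channel flux triggered by added potassium and thallium sulfate stimulus; B-score of peak minus minimum fluorescence over baseline after thallium stimulus; more negative B-score means stronger Kir2.1 block with less thallium influx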
# Numbers without * were called inactive; i = inactive; · = no result shown.
SMILES,hERG protect,KCNQ1 pot,KCNK3 block,KCNQ1 block,KCNK9 inh,Kir21 inh
N#Cc1c(NCCN)nc(-c2ccccc2)c2c1CCCC2,-9,i,i,i,i,-6*
C=CCn1c(O)c(N=NC(=S)Nc2cccc(OC)c2)c2ccccc21,25*,8*,i,i,i,-1.9
C=CCn1c(=S)[nH]c2sc3c(c2c1=O)CCCC3,12*,65*,i,i,i,-0.41
CCOC(=O)c1c(NC(C)=O)sc2c1CCC(C=O)=C2Sc1ccccc1,-16,i,i,i,-6.9*,-1.2
COc1ccc(OC)c(-c2csc(NC(=O)c3ccccc3F)n2)c1,-5,i,i,i,i,-0.54
CC(O)CNCCCOc1ccc(Cl)cc1C(C)(C)C (centres undefined),-18,i,i,i,i,-6.2*
O=C(COc1ccc(Cl)cc1)NC1CC1,0,i,i,i,i,0
COc1ccccc1C(=O)NCC(=O)N/N=C/c1cn[nH]c1-c1ccccc1,-10,i,i,i,i,3.1
Cc1nc(SCC(=O)c2cccs2)c2oc3ccccc3c2n1,-16,i,i,10*,i,-0.45
Cc1ccc(-c2ccc(C(=O)NCc3ccccc3)o2)c2ccccc12,-10,i,i,i,i,0.21
CC(=O)Nc1ccc(NC(=O)C(C)OC(=O)c2ccccc2NS(=O)(=O)c2cccs2)cc1 (centres undefined),-11,i,i,i,i,-0.81
CCN(CC(=O)Nc1cccc(S(=O)(=O)N(C)c2ccccc2)c1)Cc1cccs1,·,·,i,·,·,·
COc1ccc(NC(=O)Nc2ccc(Br)c(C)c2)cc1,-20,i,i,i,i,-0.5
Cc1ccc(-c2nnc(CSc3nnc(COc4ccccc4)n3-c3ccccc3)o2)cc1,-16,i,i,i,i,-2.2
COC(=O)Cc1ccc(NC(=S)NCc2ccccc2OC)cc1,-7,i,i,i,i,-0.02
CN(CCOc1cccc(C(F)(F)F)c1)Cc1ccccc1,-13,i,i,i,i,1.3
COc1cc(NC(=O)CSCc2cnn(-c3ccccc3)c2-n2cccc2)cc(OC)c1,-4,i,i,i,i,-1.5
Cc1ccc(-n2ncc(C(=O)Nc3cc(Cl)cc(Cl)c3)c2C2CCNCC2)cc1C,-25,17*,i,i,i,-7.3*
N#C/C(=N\Nc1ccc(Cl)cc1)C(N)=S,-12,i,i,6*,i,-0.44
COc1cc(/C=C2\C(=O)ON=C2c2ccc(Cl)cc2)ccc1O,-10,i,i,i,i,-4.8*
O=C(CSc1nc2ccsc2c(=O)n1Cc1ccccc1)NCC1CCCO1 (centres undefined),-12,i,i,i,i,-1.2
CN(C)c1ccc(/C=C/c2nc3ccccc3c(=O)n2CCO)cc1,-18,i,i,6*,i,-2.2
O=C(NCc1ccc(-c2nc3ccccc3s2)cc1)c1ccco1,-7,i,i,i,i,0.5
Cc1ccc(-c2nc(C#N)c(N3CCCCC3)o2)cc1,-3,i,i,i,i,0.01
COc1ccc(CN2CCN(Cc3cccc4nonc34)CC2CCO)c(C)c1C (centres undefined),5.3*,i,i,i,i,-1.5
SMILES,hERG protect,KCNQ1 pot,KCNK3 block,KCNQ1 block,KCNK9 inh,Kir21 inh
COc1ccc(OC)c(S(=O)(=O)N2CCC(C(=O)Nc3ccccc3)CC2)c1,-10,i,i,i,i,-0.57
Cc1c(NC(=O)CN2C(=O)NC(C)(c3ccccc3)C2=O)c(=O)n(-c2ccccc2)n1C (centres undefined),5.8*,i,i,i,i,-0.03
Cc1ccc(OC(C)C(=O)Nc2ccccc2C(=O)NCc2cccnc2)cc1C (centres undefined),-24,i,i,6*,i,-2.4
CCCOc1ccc(-c2nnn(CC(=O)Nc3cccc(C(=O)OC)c3)n2)cc1,-3,i,i,i,i,-1.6
Cc1[nH]c2ccccc2c1C(=O)CSc1nc2ccccc2c(=O)n1-c1ccccc1F,-7,i,·,i,i,-0.64
CN(C(=O)COC(=O)c1cc2ccccc2cc1O)c1c(N)n(Cc2ccccc2)c(=O)[nH]c1=O,-4,i,i,i,i,0.22
O=C(NCc1ccc2c(c1)OCO2)C1CC(=O)N(C2CCCCCC2)C1 (centres undefined),5.4*,i,i,i,i,0.73
CCOC(=O)SC1=N/C(=C\c2ccc(N(C)C)cc2)C(=O)S1,-7,8*,i,i,i,-2
Cc1occc1C(=O)Nc1ccccc1C#N,-5,i,i,i,i,-0.61
CCN(CC)CCCN1C(=O)C2C(C(=O)Nc3ccc(C(C)C)cc3)C3C=CC2(O3)C1C(=O)NC1CCCCC1 (centres undefined),-10,i,i,i,i,-1.2
CC(Oc1cccc(Cl)c1)C(=O)Nc1ccccc1C(=O)N1CCCCC1 (centres undefined),-13,i,i,i,i,-1.3
CC(Oc1ccc(Cl)cc1Cl)C(=O)Nc1cccnc1 (centres undefined),6.5*,i,i,i,i,-1.6
O=[N+]([O-])c1cccc(NC(=S)NCCc2ccccc2)c1,-15,i,i,8*,i,1.2
O=C(Nc1cccnc1)c1ccc(COc2cc(Cl)ccc2Cl)o1,26*,i,i,i,i,-0.3
CC1=CC(C)(C)N2C(=O)C3(C(C#N)=C(N)Oc4cc(O)ccc43)c3cccc1c32 (centres undefined),-16,i,i,6*,i,0.95
Cc1cc(C)c(S(=O)(=O)Nc2cccc(S(=O)(=O)N3CCOCC3)c2)c(C)c1,-8,i,i,i,i,0.95
NC(=O)CC(NC(=O)c1ccccc1)c1ccc(NC2CCCCCCC2)c([N+](=O)[O-])c1 (centres undefined),-3,i,i,i,i,-0.25
O=S(=O)(NCCCc1ccccc1)c1ccccc1,-8,i,i,i,i,-0.64
CCn1c(SCC(=O)NC(=O)NCc2ccco2)nc2sc(C)c(C)c2c1=O,9.2*,12*,i,i,i,0.52
CC(C)(C)c1ccc(NC(=O)CN2C(=O)NC(C)(C3CC3)C2=O)cc1 (centres undefined),·,·,i,·,·,·
Cc1cccc(C(=O)Nc2sc(C)c(-c3ccccc3)c2C#N)c1,-5,i,i,6*,i,2
N#CCCN(C(=O)COC(=O)COc1ccccc1Cc1ccccc1)c1ccccc1,·,·,i,·,·,·
